Assay results collected from several papers.
Compare with care: the assays were run in different laboratories.
Target: RAC-alpha serine/threonine-protein kinase (AKT1, Homo sapiens, UniProt P31749)

O=C(Nc1cnc(Oc2ccc(F)cc2)nc1)N1CCc2ncccc2[C@@H]1c1ccc(F)cc1
remaining binding (cell-free assay, competition with immobilised ligand; 1 µM): 100%

O=C(NCCCN1CCOCC1)c1ccc(Nc2ncc(Cl)c(-c3ccc(Cl)s3)n2)cc1
remaining binding (binding, competition with immobilised ligand; 1 µM): 100%

COc1ncc2cc3ccccc3nc2c1C#N
remaining binding (cell-free assay, competition with immobilised ligand; 5 µM): 92%

O=C(NCCCN1CCOCC1)c1ccc(Nc2nccc(-c3cc4ccccc4s3)n2)cc1
remaining binding (binding, competition with immobilised ligand; 1 µM): 100%

Cc1nc(N2CC[C@@H](O)C2)ncc1-c1cc(C(F)(F)F)cc2[nH]ncc12
remaining binding (binding, competition with immobilised ligand; 1 µM): 100%

O=C(c1ccc(Nc2ncc(Cl)c(-c3ccc(Cl)s3)n2)cc1)N1CCC(N2CCCC2)CC1
remaining binding (binding, competition with immobilised ligand; 1 µM): 100%

C[C@H](c1ccc(F)cc1)N(Cc1cccc(C(=O)O)c1)C(=O)c1cnc2ccccc2c1
remaining binding (cell-free assay, competition with immobilised ligand; 1 µM): 100%

c1cncc(-c2cccc(Nc3nccc(NC4CCCCC4)n3)c2)c1
remaining binding (binding, competition with immobilised ligand; 10 µM): 71%

COc1cnc(Nc2cccc(S(N)(=O)=O)c2)nc1N1CCN(c2ccccc2)C(=O)C1
remaining binding (binding, competition with immobilised ligand; 1 µM): 100%

CN(C)c1nccc(-c2cnn3ncccc23)n1
remaining binding (binding; 1 µM): 100%

Cc1c(C(=O)O)cc(-c2ccc(C3CCNCC3)cc2)c2ccc(-c3ccc(C(F)(F)F)cc3)cc12
remaining binding (binding, competition with immobilised ligand; 1 µM): 100%

Cc1cnn2ncc(-c3ccnc(N(C)C)n3)c2c1
remaining binding (binding; 1 µM): 94%

CS(=O)(=O)N1CCCC(NC(=O)[C@H](CCC2CCCCC2)NC(=O)c2ccc(CNc3ncnc4c3nnn4-c3ccccc3)cc2)C1 (stereo partly shown)
remaining binding (cell-free assay, competition with immobilised ligand; 0.1 µM): 100%

C[C@@H]1CN(c2ccc3ncc(-c4ccc5[nH]nc(C6CC6)c5c4)n3n2)C[C@H](C)O1
remaining binding (binding, competition with immobilised ligand; 50 nM): 98%

O=C(Nc1cccnn1)N1CCC(=Cc2cccc(Oc3ccc(C(F)(F)F)cn3)c2)CC1
remaining binding (cell-free assay, competition with immobilised ligand; 1 µM): 93%

c1cnn2ncc(-c3ccnc(N4CCC45COC5)n3)c2c1
remaining binding (binding; 1 µM): 95%

COc1cnc(Nc2cccc(S(N)(=O)=O)c2)nc1N1CCN(c2ccccc2)CC1
remaining binding (binding, competition with immobilised ligand; 1 µM): 100%

CC(=O)C1=C(C)N(c2cccc(C(F)(F)F)c2)C(=O)N[C@@H]1c1ccc(C#N)nc1
remaining binding (cell-free assay, competition with immobilised ligand; 1 µM): 90.4%

C=CC(=O)N1CCC(C(=O)NCC(=O)N2CCN(c3nc(-c4cnc(N)nc4C(F)F)nc(N4CCOCC4)n3)CC2)CC1
remaining binding (binding, competition with immobilised ligand; 1 µM): 94%

N[C@@H]1CCN(c2nccc(-c3cnn4ncccc34)n2)C1
remaining binding (binding; 1 µM): 100%

O=C(NCC1CCOCC1)c1n[nH]cc1NC(=O)c1c(F)cccc1F
remaining binding (binding, competition with immobilised ligand; 1 µM): 95%

F[C@@H]1CCN(c2nccc(-c3cnn4ncccc34)n2)C1
remaining binding (binding; 1 µM): 100%

FC(F)(F)Oc1cccc(-c2cnc3ccc(-c4ccncc4)nn23)c1
remaining binding (cell-free assay, competition with immobilised ligand; 5 µM): 88%

C[C@@H]1CCN(c2nccc(-c3cnn4ncccc34)n2)C1
remaining binding (binding; 1 µM): 93%

Nc1ncc2c(n1)-c1c([nH]c3ccc(C#CC4CC4)cc13)CCCC2
remaining binding (binding, competition with immobilised ligand; 1 µM): 95%
